Test results: the array DNA melting data of Ke et al. (doi:10.1101/2024.01.08.574731)

Assays:
[1] = melting temperature; fluorescence melt of hairpins on a sequencing array, two-state fit, raised by 9.35 °C to match UV melts; conditions: sodium 0.088 M
In short: (§1)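 Melting temperature and folding enthalpy were derived from bootstrapped two-state fits. The fitted temperatures were raised by 9.35 °C to agree with UV melts, and four replicates were combined by inverse variance. The underlying data were Cy3 fluorescence images of library hairpins, with annealed Cy3 and quencher oligos, on a sequenced MiSeq flow cell in 50 mM Na-HEPES pH 8.0, 25 mM NaCl, taken in 2.5 °C steps up to 60 °C, normalised to pre-quench Cy3 and to control constructs.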

[2] = folding enthalpy; higher = less favourable; fluorescence melt of hairpins on a sequencing array, two-state fit; conditions: sodium 0.088 M
In short: as §1

## GATCGCTTGTGCGATC ((((((....))))))
[1]
  Tm: 68 °C
[2]
  folding enthalpy: -21.5 kcal/mol

## GATCGGAAAACCGATC ((((((....))))))
[1]
  Tm: 51.2 °C
[2]
  folding enthalpy: -35.5 kcal/mol

## GATCGGAACACCGATC ((((((....))))))
[1]
  Tm: 55.2 °C
[2]
  folding enthalpy: -39.9 kcal/mol

## GATCGGAACTCCGATC ((((((....))))))
[1]
  Tm: 55.2 °C
[2]
  folding enthalpy: -45.1 kcal/mol

## GATCGGACGTCCGATC ((((((....))))))
[1]
  Tm: 62.7 °C
[2]
  folding enthalpy: -47.5 kcal/mol

## GATCGGACTCCCGATC ((((((....))))))
[1]
  Tm: 53.8 °C
[2]
  folding enthalpy: -35.3 kcal/mol

## GATCGGACTCCGATC ((((((...))))))
[1]
  Tm: 55.2 °C
[2]
  folding enthalpy: -33.8 kcal/mol

## GATCGGAGATCCGATC ((((((....))))))
[1]
  Tm: 56 °C
[2]
  folding enthalpy: -27.6 kcal/mol

## GATCGGAGGACCGATC ((((((....))))))
[1]
  Tm: 53.3 °C
[2]
  folding enthalpy: -31.2 kcal/mol

## GATCGGATATCCGATC ((((((....))))))
[1]
  Tm: 58.3 °C
[2]
  folding enthalpy: -42.9 kcal/mol

## GATCGGATCGCCGATC ((((((....))))))
[1]
  Tm: 55.8 °C
[2]
  folding enthalpy: -32.2 kcal/mol

## GATCGGATGACCGATC ((((((....))))))
[1]
  Tm: 55.8 °C
[2]
  folding enthalpy: -29.8 kcal/mol

## GATCGGATTCCCGATC ((((((....))))))
[1]
  Tm: 55.5 °C
[2]
  folding enthalpy: -36 kcal/mol

## GATCGGCAAACCGATC ((((((....))))))
[1]
  Tm: 56.5 °C
[2]
  folding enthalpy: -36.1 kcal/mol

## GATCGGCAACCCGATC ((((((....))))))
[1]
  Tm: 54.4 °C
[2]
  folding enthalpy: -38.5 kcal/mol

## GATCGGCACCCGATC ((((((...))))))
[1]
  Tm: 55 °C
[2]
  folding enthalpy: -35.9 kcal/mol

## GATCGGCAGACCGATC ((((((....))))))
[1]
  Tm: 57.5 °C
[2]
  folding enthalpy: -38 kcal/mol

## GATCGGCAGCCGATC ((((((...))))))
[1]
  Tm: 55.2 °C
[2]
  folding enthalpy: -50.7 kcal/mol

## GATCGGCAGTCCGATC ((((((....))))))
[1]
  Tm: 56.7 °C
[2]
  folding enthalpy: -37.7 kcal/mol

## GATCGGCCCCCCGATC ((((((....))))))
[1]
  Tm: 56.1 °C
[2]
  folding enthalpy: -37.1 kcal/mol

## GATCGGCCCCCGATC ((((((...))))))
[1]
  Tm: 56 °C
[2]
  folding enthalpy: -44.9 kcal/mol

## GATCGGCGAAAGCCATC (((.(((....))))))
[1]
  Tm: 35.7 °C
[2]
  folding enthalpy: -11 kcal/mol

## GATCGGCGCCCCGATC ((((((....))))))
[1]
  Tm: 56.8 °C
[2]
  folding enthalpy: -39.7 kcal/mol

## GATCGGCTACCCGATC ((((((....))))))
[1]
  Tm: 54.9 °C
[2]
  folding enthalpy: -41 kcal/mol

## GATCGGCTTACCGATC ((((((....))))))
[1]
  Tm: 57.7 °C
[2]
  folding enthalpy: -35.4 kcal/mol

## GATCGGCTTTCCGATC ((((((....))))))
[1]
  Tm: 58.6 °C
[2]
  folding enthalpy: -37 kcal/mol

## GATCGGGACCCGATC ((((((...))))))
[1]
  Tm: 56.9 °C
[2]
  folding enthalpy: -41.2 kcal/mol

## GATCGGGATCCGATC ((((((...))))))
[1]
  Tm: 55.6 °C
[2]
  folding enthalpy: -39.3 kcal/mol

## GATCGGGATGCCGATC ((((((....))))))
[1]
  Tm: 57.4 °C
[2]
  folding enthalpy: -42.1 kcal/mol

## GATCGGGCGACCGATC ((((((....))))))
[1]
  Tm: 63.1 °C
[2]
  folding enthalpy: -44.9 kcal/mol

## GATCGGGCGGCCGATC ((((((....))))))
[1]
  Tm: 61.8 °C
[2]
  folding enthalpy: -57.9 kcal/mol

## GATCGGGCTGCCGATC ((((((....))))))
[1]
  Tm: 57.1 °C
[2]
  folding enthalpy: -46.5 kcal/mol

## GATCGGGGAAACCCGACC (.(((((....))))).)
[1]
  Tm: 43.5 °C
[2]
  folding enthalpy: -13.6 kcal/mol

## GATCGGGGAAACCCGATC (((((((....)))))))
[1]
  Tm: 69 °C
[2]
  folding enthalpy: -42.5 kcal/mol

## GATCGGGGAAACCTGGTC ((.(.((....)).).))
[1]
  Tm: 36.3 °C
[2]
  folding enthalpy: -22.6 kcal/mol

## GATCGGGGGACCGATC ((((((....))))))
[1]
  Tm: 61.9 °C
[2]
  folding enthalpy: -36.2 kcal/mol

## GATCGGGGGGCCGATC ((((((....))))))
[1]
  Tm: 57.3 °C
[2]
  folding enthalpy: -53.6 kcal/mol

## GATCGGGGGTCCGATC ((((((....))))))
[1]
  Tm: 57 °C
[2]
  folding enthalpy: -34.3 kcal/mol

## GATCGGGGTTCCGATC ((((((....))))))
[1]
  Tm: 59 °C
[2]
  folding enthalpy: -36.9 kcal/mol

## GATCGGGTCTCCGATC ((((((....))))))
[1]
  Tm: 59.1 °C
[2]
  folding enthalpy: -41.2 kcal/mol

## GATCGGTAAGCCGATC ((((((....))))))
[1]
  Tm: 58.9 °C
[2]
  folding enthalpy: -49.4 kcal/mol

## GATCGGTACGCCGATC ((((((....))))))
[1]
  Tm: 63.6 °C
[2]
  folding enthalpy: -38.6 kcal/mol

## GATCGGTATACCGATC ((((((....))))))
[1]
  Tm: 64.3 °C
[2]
  folding enthalpy: -36.7 kcal/mol

## GATCGGTATCCCGATC ((((((....))))))
[1]
  Tm: 57.3 °C
[2]
  folding enthalpy: -34.5 kcal/mol

## GATCGGTCAACCGATC ((((((....))))))
[1]
  Tm: 57.5 °C
[2]
  folding enthalpy: -39.2 kcal/mol

## GATCGGTCCACCGATC ((((((....))))))
[1]
  Tm: 60.9 °C
[2]
  folding enthalpy: -50 kcal/mol

## GATCGGTCTACCGATC ((((((....))))))
[1]
  Tm: 62.3 °C
[2]
  folding enthalpy: -39.3 kcal/mol

## GATCGGTGAGCCGATC ((((((....))))))
[1]
  Tm: 60.8 °C
[2]
  folding enthalpy: -48.6 kcal/mol

## GATCGGTTCTCCGATC ((((((....))))))
[1]
  Tm: 60.6 °C
[2]
  folding enthalpy: -44.3 kcal/mol

## GATCGGTTGACCGATC ((((((....))))))
[1]
  Tm: 60.3 °C
[2]
  folding enthalpy: -33.9 kcal/mol

## GATCGGTTGCCCGATC ((((((....))))))
[1]
  Tm: 57.2 °C
[2]
  folding enthalpy: -32.5 kcal/mol

## GATCGGTTTACCGATC ((((((....))))))
[1]
  Tm: 68.6 °C
[2]
  folding enthalpy: -37.4 kcal/mol

## GATCGTAAGGACGATC ((((((....))))))
[1]
  Tm: 53.4 °C
[2]
  folding enthalpy: -31.8 kcal/mol

## GATCGTAATGACGATC ((((((....))))))
[1]
  Tm: 52.8 °C
[2]
  folding enthalpy: -34.3 kcal/mol

## GATCGTACAACGATC ((((((...))))))
[1]
  Tm: 56.5 °C
[2]
  folding enthalpy: -37.4 kcal/mol

## GATCGTACAGACGATC ((((((....))))))
[1]
  Tm: 52.5 °C
[2]
  folding enthalpy: -54.1 kcal/mol

## GATCGTACGAACGATC ((((((....))))))
[1]
  Tm: 53.3 °C
[2]
  folding enthalpy: -34.3 kcal/mol

## GATCGTACGCACGATC ((((((....))))))
[1]
  Tm: 55.1 °C
[2]
  folding enthalpy: -37.4 kcal/mol

## GATCGTAGAAACGATC ((((((....))))))
[1]
  Tm: 51.1 °C
[2]
  folding enthalpy: -35.2 kcal/mol

## GATCGTATAAACGATC ((((((....))))))
[1]
  Tm: 54.7 °C
[2]
  folding enthalpy: -31.9 kcal/mol

## GATCGTATATACGATC ((((((....))))))
[1]
  Tm: 56.6 °C
[2]
  folding enthalpy: -35.1 kcal/mol

## GATCGTATTGACGATC ((((((....))))))
[1]
  Tm: 55 °C
[2]
  folding enthalpy: -22.8 kcal/mol

## GATCGTCAATACGATC ((((((....))))))
[1]
  Tm: 54.6 °C
[2]
  folding enthalpy: -39.2 kcal/mol

## GATCGTCACCACGATC ((((((....))))))
[1]
  Tm: 54 °C
[2]
  folding enthalpy: -40.9 kcal/mol

## GATCGTCACTACGATC ((((((....))))))
[1]
  Tm: 55 °C
[2]
  folding enthalpy: -46.1 kcal/mol

## GATCGTCAGACGATC ((((((...))))))
[1]
  Tm: 52.5 °C
[2]
  folding enthalpy: -35.2 kcal/mol

## GATCGTCAGCACGATC ((((((....))))))
[1]
  Tm: 52.6 °C
[2]
  folding enthalpy: -27.8 kcal/mol

## GATCGTCATCACGATC ((((((....))))))
[1]
  Tm: 52.2 °C
[2]
  folding enthalpy: -43.8 kcal/mol

## GATCGTCATGACGATC ((((((....))))))
[1]
  Tm: 61.4 °C
[2]
  folding enthalpy: -40.3 kcal/mol

## GATCGTCCATACGATC ((((((....))))))
[1]
  Tm: 54.8 °C
[2]
  folding enthalpy: -41.8 kcal/mol

## GATCGTCCGAACGATC ((((((....))))))
[1]
  Tm: 55.2 °C
[2]
  folding enthalpy: -39.2 kcal/mol

## GATCGTCCTACGATC ((((((...))))))
[1]
  Tm: 56.5 °C
[2]
  folding enthalpy: -38.6 kcal/mol
